# ERp5 inh: inhibitors of human ERp5 | ERp5 insulin aggregation, absorbance 650 nm, 90 min | Q15084 | inhibition, % at 9.99 µM | AID 651711 | 350,000 compounds, 0.05% hits;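 active means mean replicate inhibition above about 25%, with every replicate also reaching it, limit read from the data, passing the limit was not always enough; inconclusive means only one of those two criteria met; inactive means neither criterion met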
# Env fusion inh: inhibitors of HIV Env-mediated cell fusion; inhibition, % at 12.3 µM; 360,000 compounds, 1.1% hits; HeLa-JRFL Env/CEM21 cell fusion, luciferase;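 active means mean replicate inhibition score of at least 50 and every replicate individually at or above 50; inconclusive means only one of the two criteria met; inactive means mean below 50 and not all replicates reaching 50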
# GSIS activator: primary screen for activators of insulin secretion dependent on glucose, INS-1E cells, GLuc reporter luminescence. INS-1E GLuc reporter insulin secretion, 2-3 h. activation, % at 16.6 µM. 370,000 compounds, 0.61% hits;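 active means lowest replicate activation of at least 40%, so every replicate reaches that level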
# PDI inh: inhibitors of human protein disulfide isomerase; P07237; PDI insulin aggregation turbidity, A650, 90 min; inhibition, % at 10 µM; 350,000 compounds, 0.052% hits;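 active means mean inhibition across replicates of 30% or more, whatever share of single replicates reach that level; inconclusive means mean inhibition below 30% while every single replicate reaches 30%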
# Target sequence (P07237 whole entry, looked up): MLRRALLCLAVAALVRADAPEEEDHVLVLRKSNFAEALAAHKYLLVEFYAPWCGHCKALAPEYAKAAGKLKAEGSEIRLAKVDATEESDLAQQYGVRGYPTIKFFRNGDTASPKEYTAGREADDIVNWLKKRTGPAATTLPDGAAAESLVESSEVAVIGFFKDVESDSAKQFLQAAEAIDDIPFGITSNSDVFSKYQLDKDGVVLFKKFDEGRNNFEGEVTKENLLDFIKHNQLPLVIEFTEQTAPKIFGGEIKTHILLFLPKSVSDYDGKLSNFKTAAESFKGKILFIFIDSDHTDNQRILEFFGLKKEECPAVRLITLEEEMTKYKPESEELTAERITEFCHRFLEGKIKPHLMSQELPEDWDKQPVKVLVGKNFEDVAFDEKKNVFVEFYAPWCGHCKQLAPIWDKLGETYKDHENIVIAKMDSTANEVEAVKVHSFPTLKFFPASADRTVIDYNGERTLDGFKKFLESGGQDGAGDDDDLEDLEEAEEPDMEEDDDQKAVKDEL
# FN deposition inh: fibronectin deposition inhibition. 350,000 compounds, 0.086% hits. inhibition, % at 12.6 µM. AH1F fibroblasts, Alexa488-fibronectin deposition fluorescence, overnight;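 active means mean inhibition across replicates of 30% or more, regardless of how many single replicates reach that level; inconclusive means mean under 30% yet at least half of replicates reach 30%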
#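 Measured by – fluorescence 485/525 nm · System – AH1F fibroblast monolayer, labelled fibronectin deposition · Amount – 10000 cells per well · Buffer or medium – serum-reduced DMEM (2% serum) · Doses – single dose, pinned · Also added – fluorescent fibronectin at 24 nM final · Schedule – 1 h cell attachment, overnight exposure to compound and label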
# Numbers stand for hits; 0 = inactive; ? = inconclusive; - = no result given; + = active, no number; [ ] = another dose, or the depositor's remark. In the library only some 1.4% were active in any assay of this set; here they are far more common.
SMILES,ERp5 inh,Env fusion inh,GSIS activator,PDI inh,FN deposition inh
CCCCOCCCNC(=O)C[C@H]1C[C@@]2(C(=O)OC)C(=C[C@H](C(C)(C)C)O[C@@H]2C)N(CCC2=CCCCC2)C1=O,0,65.6,0,-,0
C[C@H]1CCCCO[C@@H](CN(C)Cc2ccccc2)[C@@H](C)CN([C@@H](C)CO)C(=O)c2cc(NS(=O)(=O)c3cn(C)cn3)ccc2O1,0,0,0,-,0
CC12CCC(=O)N1C(C(=O)Nc1nc3ccc(S(C)(=O)=O)cc3s1)CS2 (stereo not given),0,55.0,0,0,-
CCOc1cc(S(=O)(=O)N(Cc2ccccc2)Cc2ccccc2)c(OCC)cc1-n1cnnn1,-,63,-,0,-
C[C@H](CO)N1C[C@H](C)[C@@H](CN(C)Cc2ccc(C(F)(F)F)cc2)OCCCC[C@H](C)Oc2ccc(NC(=O)c3ccccc3)cc2C1=O,0,0,0,-,-
C[C@H](CO)N1C[C@H](C)[C@@H](CN(C)Cc2ccc(C(=O)O)cc2)Oc2ccc(NS(=O)(=O)c3cccs3)cc2CC1=O,42.6,0,0,-,-
O=C(Nc1cc(F)ccc1F)N[C@H]1C=C[C@@H](CC(=O)N2CCc3ccccc3C2)O[C@@H]1CO,0,0,0,-,0
COc1ccc2c(c1)C(SCC(=O)NCCc1ccc(Cl)cc1)CC(C)(C)O2 (stereo not given),0,62.6,0,-,0
COC(=O)[C@]12C[C@H](CC(=O)NCC3CCCCC3)C(=O)N(CCC3=CCCCC3)C1=C[C@H](C(C)(C)C)O[C@@H]2C,0,70.9,0,-,0
COc1cc(/C=C2\COC/C(=C\c3cc(OC)c(OC)c(OC)c3)C2=O)cc(OC)c1OC,-,110.2,-,0,0
CC[C@@]12C(=O)N(c3cccc(Br)c3)C(=O)N1[C@H](c1cccc(C)c1)[C@@H]1C(=O)N(Cc3ccccc3)C(=O)[C@@H]12,-,64.7,0,0,0
O=C(O)c1cncc(Br)c1,0,0,0,0,0
COc1cccc(NC(=O)N[C@H]2CC[C@@H](CC(=O)N3CCOCC3)O[C@@H]2CO)c1,0,0,0,-,-
CC(C)Oc1cccc(C(=O)C2CCCN(C(=O)CCc3cnn(C)c3)C2)c1 (stereo not given),0,0,55,0,0
COc1ccc(S(=O)(=O)Nc2ccc3c(c2)CC(=O)N([C@@H](C)CO)C[C@H](C)[C@H](CN(C)S(=O)(=O)c2ccc(F)cc2)O3)cc1,-,65.6[16.7 µM],0,-,-
CCCNC(=O)C1(C)CCN(C(=O)c2cccc(C(F)(F)F)c2)C1 (stereo not given),0,0,45,0,0
CC[C@@]12C(=O)N(c3ccccc3)C(=O)N1[C@H](c1cccc(C)c1)[C@@H]1C(=O)N(Cc3ccccc3)C(=O)[C@@H]12,0,88.4,0,0,0
C[C@@H]1CCCCO[C@@H](CN(C)S(=O)(=O)c2cn(C)cn2)[C@@H](C)CN([C@@H](C)CO)C(=O)c2cc(NC(=O)Cc3ccccc3)ccc2O1,-,0,0,-,-
Nc1c(C(=O)NCc2ccco2)nnn1Cc1ccccc1,-,0,-,0,30
C[C@@H](C(=O)Nc1ccc2ccccc2c1)[C@H]1C[C@]1(C)[C@H](NC(=O)c1cccnc1)c1ccccc1,0,68,0,-,0
CCCCc1c(Cc2ccccc2)ncn1CCc1ccccc1OC,0,58.2,174.3,-,0
CO[C@@H]1CN(C)C(=O)c2cc(NC(=O)C3CC3)ccc2OC[C@H](C)N(Cc2ccc(F)cc2)C[C@H]1C,0,-,0,-,0
COc1ccc(S(=O)(=O)N(Cc2ccccc2)Cc2nc3ccccc3c(=O)[nH]2)cc1,-,-,0,0,-
COc1cccc(-c2nnn(CC(=O)O)n2)c1,-,0,75.9,0,0
CCC(C)n1c(SCC(=O)Nc2ccc3[nH]c(=O)[nH]c3c2)nc2ccccc2c1=O (stereo not given),0,0,0,0,0
SMILES,ERp5 inh,Env fusion inh,GSIS activator,PDI inh,FN deposition inh
C[C@@H]1CN([C@H](C)CO)C(=O)c2cccc(NC(=O)Nc3cccc4ccccc34)c2O[C@H]1CN(C)C(=O)Nc1ccc(C(F)(F)F)cc1,61.9,0,0,-,-
COc1ccc2c3c([nH]c2c1)[C@H](CO)N(C(=O)Nc1cccc(F)c1)CC31CN(S(=O)(=O)c2cccc(C)c2)C1,0,75.2[16.7 µM],0,-,-
Cc1c(CCOC(=O)CC23CC4CC(CC(C)(C4)C2)C3)sc[n+]1CC(=O)c1ccccc1,0,69,0,0,0
COC(=O)C[C@H]1CC[C@H]2[C@@H](COc3ccc(NC(=O)c4cccc(Cl)c4)cc3C(=O)N2C)O1,0,0,0,-,0
CC(C)c1cn(CC[C@@H]2CC[C@H](NC(=O)C3CC3)[C@@H](CO)O2)nn1,0,0,0,-,0
COc1ccc(N2CC(C(=O)N3CCc4ccccc43)CC2=O)cc1 (stereo not given),0,0,66,0,0
CC12CCC(=O)N1C(C(=O)Nc1nc3ccc(Cl)cc3s1)CS2 (stereo not given),0,0,0,0,0
CO[C@@H]1CN(C)C(=O)c2ccc(NS(C)(=O)=O)cc2OC[C@H](C)N(C(=O)C2CCCCC2)C[C@H]1C,0,0,0,-,0
CC(C)COP(=O)(c1ccc(N(C)C)cc1)C(O)c1ccc(Br)cc1 (stereo not given),0,56,-,0,0
CCCCOC(=O)c1[nH]c2c(c1C)C(=O)CC(c1cc(OC)c(OC)c(OC)c1)C2 (stereo not given),0,64,0,-,0
O=C(CSc1ncnc2scc(-c3ccccc3)c12)Nc1ccc(C(=O)O)cc1,0,0,147,0,0
CN(C)C(=O)c1cccc(-c2cccc(-c3nc(C(=O)NCc4ccccc4)cc4c3[C@@H](CCO)N([S@](=O)C(C)(C)C)C4)c2)c1,0,0,0,-,0
CCc1cc(-c2[nH]ncc2-c2ccc(OC)cc2)c(O)cc1O,0,0,0,0,0
O=C(OCn1ncc(Cl)c(Cl)c1=O)c1ccccc1Cl,-,0,-,0,+
O=S(=O)(c1cccs1)N1CCCCN2[C@H](CO)[C@H](c3ccc(C4=CCCCC4)cc3)[C@H]2C1,0,-,-,-,-
CCOC(=O)c1ccoc1CN1CCN(S(=O)(=O)c2ccc(C)c(C)c2)CC1,0,0,0,0,0
CCC(=O)Nc1ccc2c(c1)C(=O)N(C)C[C@@H](OC)[C@@H](C)CN[C@H](C)CO2,0,-,0,-,0
COc1cc(C(CCN2CCCCC2)c2c(OC)cc(OC)c3c(-c4ccccc4)cc(=O)oc23)cc(OC)c1OC (stereo not given),0,0,-,0,30.3
CCC(C)[C@@H](CN(N=O)[C@@H](Cc1ccccc1)CN(C)N=O)N(CCc1ccccc1)N=O (stereo not given in full),-,-,-,0,-
CO[C@@H]1CN(C)C(=O)c2ccc(NC(=O)C3CC3)cc2OC[C@@H](C)N(C(=O)c2ccncc2)C[C@@H]1C,0,0,0,-,0
O=C1CC(C(=O)N2CCCc3ccccc32)CN1c1ccc(F)cc1 (stereo not given),0,0,0,0,0
C[C@H](CO)N1C[C@H](C)[C@H](CN(C)S(=O)(=O)c2cn(C)cn2)Oc2ccc(NC(=O)C3CC3)cc2C1=O,0,-,0,-,-
COC(=O)C1=C(C)NC(=S)NC1c1cccc(OC)c1 (stereo not given),0,0,43.8,-,0
CN1C(=S)N(c2ccccc2)C(=O)/C1=C/c1cccs1,-,0,68,0,0
Cc1c(-c2ccccc2)nc(N)c(C#N)c1-c1cccnc1,0,0,0,0,0
CC(=O)N1[C@@H]2Cn3c(ccc(-c4cccnc4)c3=O)[C@H]1[C@@H](C(=O)NC1Cc3ccccc3C1)[C@@H]2CO,0,-,0,-,0
Cc1noc(C)c1S(=O)(=O)N(C)C[C@@H]1Oc2ccc(NC(=O)CCCCCC(=O)Nc3ccccc3N)cc2CC(=O)N([C@@H](C)CO)C[C@H]1C,0,-,0,-,0

# Screens from PubChem.
